# Reference: ChEMBL document CHEMBL2384936, “Synthesis and evaluation of antimicrobial activity of hydrazones derived from 3-oxido-1H-imidazole-4-carbohydrazides” (Eur J Med Chem, 2013)
# The source made the active and inactive calls. The rule behind the calls is not given here.
# How the values were obtained:
# Candida albicans = experiment: Antifungal activity against Candida albicans ATCC 10231 assessed as growth inhibition at 1 to 600 ug/mL after 18 hrs by broth microdilution method; format: functional, organism-based
# Pseudomonas aeruginosa = experiment: Antibacterial activity against Pseudomonas aeruginosa NCTC 6249 assessed as growth inhibition at 1 to 600 ug/mL after 18 hrs by broth microdilution method; format: functional, organism-based
# [1] = test system: Staphylococcus epidermidis; experiment: Antibacterial activity against Staphylococcus epidermidis ATCC 12228 assessed as growth inhibition at 1 to 600 ug/mL after 18 hrs by broth microdilution method; format: functional, organism-based
# Enterococcus faecalis = experiment: Antibacterial activity against Enterococcus faecalis ATCC 29212 assessed as growth inhibition at 1 to 600 ug/mL after 18 hrs by broth microdilution method; format: functional, organism-based
# Proteus mirabilis = experiment: Antibacterial activity against Proteus mirabilis ATCC 29906 assessed as growth inhibition at 1 to 600 ug/mL after 18 hrs by broth microdilution method; format: functional
# Escherichia coli [2] = experiment: Antibacterial activity against Escherichia coli NCTC 8192 assessed as growth inhibition at 1 to 600 ug/mL after 18 hrs by broth microdilution method; format: functional, organism-based
# Staphylococcus aureus [3] = experiment: Antibacterial activity against Staphylococcus aureus ATCC 6538 assessed as growth inhibition at 1 to 600 ug/mL after 18 hrs by broth microdilution method; format: functional, organism-based
# How it was run: (§1)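 Frozen stocks (-80 °C, tryptic soy broth with 15% glycerol); S. aureus subcultured on blood agar and identified by catalase, coagulase and clumping factor. Inoculum at 0.5 McFarland. DMSO-dissolved compounds 1–600 µg/mL in Mueller–Hinton broth, 37 °C 18 h, OD600 read with and without compound. MIC = lowest concentration preventing growth; triplicates, per CLSI.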
# Proteus vulgaris = experiment: Antibacterial activity against Proteus vulgaris ATCC 49990 assessed as growth inhibition at 1 to 600 ug/mL after 18 hrs by broth microdilution method; format: functional, organism-based
# Staphylococcus aureus [4] = experiment: Antibacterial activity against Staphylococcus aureus ATCC 29213 assessed as growth inhibition at 1 to 600 ug/mL after 18 hrs by broth microdilution method; format: functional, organism-based; how it was run: as §1
# [5] = test system: Staphylococcus epidermidis; experiment: Bactericidal activity against Staphylococcus epidermidis ATCC 12228 after 18 hrs by broth microdilution method; format: functional; conditions: ATCC 12228, 18 h
# How it was run: (§2)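 Broth microdilution, then contents of wells without visible growth plated onto Mueller–Hinton agar and incubated 35 °C for 18 h. Triplicates, per CLSI.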
# Staphylococcus aureus [6] = experiment: Bactericidal activity against Staphylococcus aureus ATCC 29213 after 18 hrs by broth microdilution method; format: functional; conditions: ATCC 29213, 18 h; how it was run: as §2
# Staphylococcus aureus [7] = experiment: Bactericidal activity against Staphylococcus aureus ATCC 6538 after 18 hrs by broth microdilution method; format: functional; conditions: ATCC 6538, 18 h; how it was run: as §2
# Escherichia coli [8] = experiment: Bactericidal activity against Escherichia coli NCTC 8192 after 18 hrs by broth microdilution method; format: functional; conditions: NCTC 8192, 18 h; how it was run: as §2
# [9] = test system: Staphylococcus epidermidis; experiment: Antibacterial activity against Staphylococcus epidermidis ATCC 12228 assessed as growth inhibition after 18 hrs by broth microdilution method; format: functional; conditions: ATCC 12228, 18 h
# How it was run: (§3)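 Frozen stocks (-80 °C, tryptic soy broth with 15% glycerol); S. aureus subcultured on blood agar and identified by catalase, coagulase and clumping factor. Inoculum at 0.5 McFarland. MIC = lowest concentration preventing growth; triplicates, per CLSI.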
# Staphylococcus aureus [10] = experiment: Antibacterial activity against Staphylococcus aureus ATCC 29213 assessed as growth inhibition after 18 hrs by broth microdilution method; format: functional; conditions: ATCC 29213, 18 h
# How it was run: (§4)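 Broth microdilution in Mueller–Hinton broth with 1–600 µg/mL compound added from DMSO stocks. Inoculum adjusted to 0.5 McFarland. Strains stored at -80 °C and subcultured on blood agar before use. Incubation 37 °C for 18 h with OD600 read. MIC taken as the lowest concentration preventing growth, run in triplicate following CLSI. Vancomycin and oxacillin served as controls.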
# Staphylococcus aureus [11] = experiment: Antibacterial activity against Staphylococcus aureus ATCC 6538 assessed as growth inhibition after 18 hrs by broth microdilution method; format: functional; conditions: ATCC 6538, 18 h; how it was run: as §4
# Escherichia coli [12] = experiment: Antibacterial activity against Escherichia coli NCTC 8192 assessed as growth inhibition after 18 hrs by broth microdilution method; format: functional; conditions: NCTC 8192, 18 h; how it was run: as §3
SMILES,Activity (Candida albicans),Activity (Pseudomonas aeruginosa),Activity [1],Activity (Enterococcus faecalis),Activity (Proteus mirabilis),Activity (Escherichia coli [2]),Activity (Staphylococcus aureus [3]),Activity (Proteus vulgaris),Activity (Staphylococcus aureus [4]),MBC [5] [µg/mL],MBC (Staphylococcus aureus [6]) [µg/mL],MBC (Staphylococcus aureus [7]) [µg/mL],MBC (Escherichia coli [8]) [µg/mL],MIC [9] [µg/mL],MIC (Staphylococcus aureus [10]) [µg/mL],MIC (Staphylococcus aureus [11]) [µg/mL],MIC (Escherichia coli [12]) [µg/mL]
Cc1c(C(=O)N/N=C/c2ccco2)[n+]([O-])cn1Cc1ccccc1,inactive,inactive,inactive,inactive,inactive,inactive,inactive,inactive,inactive,,,,,,,,
Cc1c(C(=O)NN=C2CCCCC2)[n+]([O-])cn1Cc1ccccc1,inactive,inactive,inactive,inactive,inactive,inactive,inactive,inactive,inactive,,,,,,,,
O=C(N[C@H](CO)[C@H](O)c1ccc([N+](=O)[O-])cc1)C(Cl)Cl [CHLORAMPHENICOL],,,,,,,,,,2,4,4,0.5,0.5,1,1,0.25
